Assays:
[1] = target: Integrin alpha-V/beta-3 (Homo sapiens, UniProt P05106+P06756); assay: Inhibitory concentration for human vitronectin binding to immobilized alphaV-beta3 integrin; assay type: protein-complex assay
[2] = target: Integrin alpha-V/beta-5 (Homo sapiens, UniProt P06756+P18084); assay: Inhibitory concentration for human vitronectin binding to immobilized alphaV-beta5 integrin; assay type: protein-complex assay
[3] = target: Integrin alpha-IIb/beta-3 (Homo sapiens, UniProt P05106+P08514); assay: Inhibitory concentration for biotinylated fibrinogen binding to immobilized alpha IIb beta-3 integrin; assay type: protein-complex assay
[4] = Oral bioavailability in rat; assay type: ADME, organism-based; conditions: in vivo
Method in brief: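 Rats dosed orally at 10 mg/kg (N = 4) and intravenously at 2 mg/kg (N = 4) unless otherwise noted. The oral vehicle was D5W (5% dextrose) adjusted to pH 2 with 0.1 N HCl. Plasma drug levels were measured by LC/MS, and bioavailability was derived by comparing oral with intravenous exposure.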

[5] = Maximum plasma concentration when administered perorally at 30 mg/kg dose; assay type: ADME, organism-based; parameters: dose 30 mg/kg, route oral; conditions: rat, po
[6] = Plasma half-life when administered perorally at 30 mg/kg dose; assay type: ADME, organism-based; parameters: dose 30 mg/kg, route oral; conditions: rat, po
[7] = Plasma half-life when administered perorally at 10 mg/kg dose; conditions: rat, in vivo, po
[8] = Maximum plasma concentration when administered perorally at 15 mg/kg dose in rat; assay type: ADME, organism-based; parameters: dose 15 mg/kg, route oral; conditions: po
[9] = Time to reach maximum plasma concentration when administered perorally at 15 mg/kg dose in rat; assay type: ADME, organism-based; parameters: dose 15 mg/kg, route oral; conditions: po

Chain of Integrin alpha-V/beta-5 (P06756 31-889 limits assumed): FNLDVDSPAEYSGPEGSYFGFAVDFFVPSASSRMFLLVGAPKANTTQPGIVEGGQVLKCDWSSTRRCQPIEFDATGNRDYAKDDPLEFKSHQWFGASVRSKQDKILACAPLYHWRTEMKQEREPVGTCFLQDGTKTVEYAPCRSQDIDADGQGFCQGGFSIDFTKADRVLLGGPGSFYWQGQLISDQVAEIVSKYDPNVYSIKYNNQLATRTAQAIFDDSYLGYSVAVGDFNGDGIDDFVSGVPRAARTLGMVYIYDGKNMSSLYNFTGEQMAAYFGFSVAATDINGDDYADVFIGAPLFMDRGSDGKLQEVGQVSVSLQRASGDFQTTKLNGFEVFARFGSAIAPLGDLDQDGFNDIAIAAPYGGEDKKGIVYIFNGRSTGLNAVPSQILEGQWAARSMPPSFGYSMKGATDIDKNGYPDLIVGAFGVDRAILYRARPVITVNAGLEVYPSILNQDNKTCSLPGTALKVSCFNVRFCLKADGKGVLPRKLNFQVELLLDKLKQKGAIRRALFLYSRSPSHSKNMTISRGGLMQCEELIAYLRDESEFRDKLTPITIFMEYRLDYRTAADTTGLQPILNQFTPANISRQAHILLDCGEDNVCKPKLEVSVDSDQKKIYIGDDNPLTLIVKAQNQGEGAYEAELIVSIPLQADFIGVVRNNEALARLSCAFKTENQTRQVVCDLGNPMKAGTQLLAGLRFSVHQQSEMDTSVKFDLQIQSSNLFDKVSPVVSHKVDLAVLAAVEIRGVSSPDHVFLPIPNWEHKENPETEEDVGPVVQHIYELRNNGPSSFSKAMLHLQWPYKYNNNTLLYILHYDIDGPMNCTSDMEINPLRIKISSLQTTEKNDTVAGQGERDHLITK
Chain of Integrin alpha-V/beta-5 (P06756 891-1048 limits assumed): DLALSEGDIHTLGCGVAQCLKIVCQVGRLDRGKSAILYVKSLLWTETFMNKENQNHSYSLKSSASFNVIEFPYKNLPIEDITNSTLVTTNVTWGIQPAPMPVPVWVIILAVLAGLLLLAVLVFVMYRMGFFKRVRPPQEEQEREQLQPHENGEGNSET
Chain of Integrin alpha-V/beta-5 (P18084 24-799 limits assumed): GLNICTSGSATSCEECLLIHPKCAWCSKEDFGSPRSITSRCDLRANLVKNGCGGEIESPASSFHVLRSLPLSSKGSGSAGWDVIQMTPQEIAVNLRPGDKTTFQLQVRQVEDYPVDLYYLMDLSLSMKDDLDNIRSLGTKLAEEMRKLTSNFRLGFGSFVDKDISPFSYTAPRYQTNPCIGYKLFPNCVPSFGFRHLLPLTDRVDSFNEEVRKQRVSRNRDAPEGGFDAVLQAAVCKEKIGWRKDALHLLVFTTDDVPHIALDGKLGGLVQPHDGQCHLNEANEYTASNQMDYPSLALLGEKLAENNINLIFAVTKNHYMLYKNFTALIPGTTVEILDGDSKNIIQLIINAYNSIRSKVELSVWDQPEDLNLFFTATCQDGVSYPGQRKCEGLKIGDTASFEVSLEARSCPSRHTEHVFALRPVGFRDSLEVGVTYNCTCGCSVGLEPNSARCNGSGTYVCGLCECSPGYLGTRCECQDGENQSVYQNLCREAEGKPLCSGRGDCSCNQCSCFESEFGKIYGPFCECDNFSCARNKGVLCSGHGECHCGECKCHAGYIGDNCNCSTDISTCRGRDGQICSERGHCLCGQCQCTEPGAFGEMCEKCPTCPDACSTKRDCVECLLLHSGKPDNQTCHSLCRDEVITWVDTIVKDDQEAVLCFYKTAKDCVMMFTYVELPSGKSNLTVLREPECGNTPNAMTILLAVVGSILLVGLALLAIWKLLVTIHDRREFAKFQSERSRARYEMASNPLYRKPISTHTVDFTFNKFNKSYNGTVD
Chain of Integrin alpha-IIb/beta-3 (P05106 27-788 limits assumed): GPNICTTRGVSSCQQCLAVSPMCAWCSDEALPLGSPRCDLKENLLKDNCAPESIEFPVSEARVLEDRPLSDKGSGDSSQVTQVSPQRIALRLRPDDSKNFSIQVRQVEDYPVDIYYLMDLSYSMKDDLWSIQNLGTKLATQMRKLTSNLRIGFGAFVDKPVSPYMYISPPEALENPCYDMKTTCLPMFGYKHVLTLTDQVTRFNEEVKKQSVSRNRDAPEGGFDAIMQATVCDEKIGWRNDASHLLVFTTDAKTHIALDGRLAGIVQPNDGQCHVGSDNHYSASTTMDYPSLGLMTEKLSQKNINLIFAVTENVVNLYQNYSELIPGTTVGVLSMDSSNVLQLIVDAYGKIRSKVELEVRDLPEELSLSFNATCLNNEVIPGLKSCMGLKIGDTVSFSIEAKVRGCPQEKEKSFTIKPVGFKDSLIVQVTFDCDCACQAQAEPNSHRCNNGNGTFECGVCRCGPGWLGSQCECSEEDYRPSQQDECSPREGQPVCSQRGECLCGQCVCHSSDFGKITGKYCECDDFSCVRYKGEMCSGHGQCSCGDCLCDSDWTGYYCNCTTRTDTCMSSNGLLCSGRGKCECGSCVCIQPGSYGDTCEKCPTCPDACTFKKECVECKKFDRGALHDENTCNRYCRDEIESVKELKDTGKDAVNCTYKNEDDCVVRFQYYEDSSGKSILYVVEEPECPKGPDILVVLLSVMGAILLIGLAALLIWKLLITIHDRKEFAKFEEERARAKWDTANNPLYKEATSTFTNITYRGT
Chain of Integrin alpha-IIb/beta-3 (P08514 32-887 limits assumed): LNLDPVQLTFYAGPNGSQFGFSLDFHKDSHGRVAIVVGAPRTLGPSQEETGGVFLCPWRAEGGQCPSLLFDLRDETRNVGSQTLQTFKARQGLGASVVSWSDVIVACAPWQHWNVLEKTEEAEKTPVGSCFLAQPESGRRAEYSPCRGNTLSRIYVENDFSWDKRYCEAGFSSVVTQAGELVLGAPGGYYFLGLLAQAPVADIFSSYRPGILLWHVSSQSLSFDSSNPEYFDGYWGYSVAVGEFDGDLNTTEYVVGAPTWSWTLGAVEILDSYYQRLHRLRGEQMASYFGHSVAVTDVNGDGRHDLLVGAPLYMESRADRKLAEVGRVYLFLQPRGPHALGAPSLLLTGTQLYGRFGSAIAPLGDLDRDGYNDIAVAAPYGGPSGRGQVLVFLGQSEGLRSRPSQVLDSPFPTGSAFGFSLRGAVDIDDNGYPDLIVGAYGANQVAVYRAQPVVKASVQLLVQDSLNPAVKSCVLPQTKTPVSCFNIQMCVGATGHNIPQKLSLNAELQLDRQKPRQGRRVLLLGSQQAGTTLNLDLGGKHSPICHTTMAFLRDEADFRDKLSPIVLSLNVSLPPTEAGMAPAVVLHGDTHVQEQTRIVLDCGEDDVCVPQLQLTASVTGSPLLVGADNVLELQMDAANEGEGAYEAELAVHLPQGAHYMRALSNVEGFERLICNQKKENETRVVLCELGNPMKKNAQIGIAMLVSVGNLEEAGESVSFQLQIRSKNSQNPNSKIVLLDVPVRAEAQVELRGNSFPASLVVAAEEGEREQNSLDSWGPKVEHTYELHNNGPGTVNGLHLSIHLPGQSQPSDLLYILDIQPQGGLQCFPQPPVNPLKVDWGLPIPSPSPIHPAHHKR
Chain of Integrin alpha-IIb/beta-3 (P08514 891-1039 limits assumed): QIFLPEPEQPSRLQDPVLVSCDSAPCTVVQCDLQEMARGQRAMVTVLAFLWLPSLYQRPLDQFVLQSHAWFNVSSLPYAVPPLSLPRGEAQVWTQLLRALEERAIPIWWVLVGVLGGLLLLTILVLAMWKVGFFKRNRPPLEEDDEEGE
Chain of Integrin alpha-V/beta-3 (P05106 27-788 limits assumed): as the sequence (P05106 27-788 limits assumed) above
Chain of Integrin alpha-V/beta-3 (P06756 31-889 limits assumed): as the sequence (P06756 31-889 limits assumed) above
Chain of Integrin alpha-V/beta-3 (P06756 891-1048 limits assumed): as the sequence (P06756 891-1048 limits assumed) above

Compound	IC50 [1]	IC50 [2]	IC50 [3]	bioavailability [4]	Cmax ([5]; plasma)	half-life [6]	F [4]	Cmax ([5]; in vivo)	T1/2 [7]	Cmax [8]	Tmax [9]
O=C(O)C[C@@H](CC1CCN(C(=O)CCc2ccc3c(n2)NCCC3)CC1)c1cnc2ccccc2c1	0.8 nM	2.2 nM	1100 nM	4%	500 nM	3 h					
O=C(O)C[C@@H](C1CCN(C(=O)CCCc2ccc3c(n2)NCCC3)CC1)C1CNc2ccccc2C1 (single isomer, unassigned; isomer d)	5.4 nM	160 nM	17000 nM				52%	58000 nM	1 h		
O=C(O)C[C@@H](C1CCN(C(=O)CCCc2ccc3c(n2)NCCC3)CC1)C1CNc2ccccc2C1 (mixture of isomers)	3.7 nM	260 nM	15000 nM				100%				
COc1ccc([C@@H](CC(=O)O)CC2CCN(C(=O)CCc3ccc4c(n3)NCCC4)CC2)cn1 (stereo in doubt; form 2)	16 nM	98 nM	> 50000 nM								
O=C(O)C[C@@H](C1CCN(C(=O)CCCc2ccc3c(n2)NCCC3)CC1)C1CNc2ccccc2C1 (stereo in doubt; form 2)	100 nM	1500 nM	> 50000 nM								
O=C(O)C[C@H](NC(=O)C1CCN(C(=O)CCCNC2=NCCN2)CC1)c1cnc2ccccc2c1	3.6 nM	470 nM	170 nM	4%	800 nM	7 h					
O=C(O)CC(CC1CCN(C(=O)CCc2ccc3c(n2)NCCC3)CC1)C1CNc2ccccc2C1 (racemic)			14000 nM							21000 nM	2 h
O=C(O)C[C@@H](CC1CCN(C(=O)CCc2ccc3c(n2)NCCC3)CC1)c1cnc2c(c1)CCCC2 (stereo in doubt; form 4)	52 nM	2200 nM	> 50000 nM								
O=C(O)C[C@H](NC(=O)C1CCN(C(=O)CCc2ccc3c(n2)NCCC3)CC1)c1cnc2ccccc2c1	2.6 nM	270 nM	2900 nM								
O=C(O)C[C@@H](C1CCN(C(=O)CCCc2ccc3c(n2)NCCC3)CC1)C1CNc2ccccc2C1 (single isomer, unassigned; isomer b)	70 nM	2500 nM	> 50000 nM								
O=C(O)C[C@@H](CC1CCN(C(=O)CCc2ccc3c(n2)NCCC3)CC1)c1cnc2c(c1)CCCC2 (stereo in doubt; 28)	1.6 nM	11 nM	3000 nM				0%				
O=C(O)C[C@@H](C1CCN(C(=O)CCCc2ccc3c(n2)NCCC3)CC1)C1CNc2ccccc2C1 (stereo in doubt; form 1)	1.6 nM	44 nM	13000 nM			2 h	46%	8000 nM			
O=C(O)C[C@@H]1Cc2ccc(OCCCNc3ccccn3)cc2Cc2ccccc21	4 nM	2.9 nM	1200 nM								
O=C(O)C[C@@H](CC1CCN(C(=O)CCc2ccc3c(n2)NCCC3)CC1)c1cnc2c(c1)CCCC2 (stereo in doubt; form 1)	26 nM	1000 nM	> 50000 nM								
COc1ccc([C@@H](CC(=O)O)CC2CCN(C(=O)CCc3ccc4c(n3)NCCC4)CC2)cn1 (stereo in doubt; form 1)	0.4 nM	3.1 nM	1800 nM			2 h	2%	100 nM			
COc1ccc([C@@H](CC(=O)O)CC2CCN(C(=O)CCc3ccc4c(n3)NCCC4)CC2)cn1 (stereo in doubt; 34)	0.7 nM	2.7 nM	6100 nM				8%	900 nM			
O=C(O)C[C@H](c1cnc2ccccc2c1)C1CCN(C(=O)CCCc2ccc3c(n2)NCCC3)CC1	0.5 nM	36 nM	870 nM	1%							
CN1CC(C(CC(=O)O)CC2CCN(C(=O)CCc3ccc4c(n3)NCCC4)CC2)Cc2ccccc21 (racemic)	49 nM	180 nM	> 50000 nM								

Source: ChEMBL document CHEMBL1138711, “1,2,3,4-Tetrahydroquinoline-containing alphaVbeta3 integrin antagonists with enhanced oral bioavailability” (Bioorg Med Chem Lett, 2004)
